ChEMBL document CHEMBL3120102, “Structure-based design, synthesis and biological evaluation of novel anthra[1,2-d]imidazole-6,11-dione homologues as potential antitumor agents” (2013)

Assays:
Assay type in all cases: functional
[1] = tested on: RXF 393; test: Cytotoxicity against human RXF393 cells assessed as growth inhibition after 48 hrs by SRB assay
How it was run: (§1)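 NCI 60-cell-line screen, five-dose stage: each cell line exposed for 48 h to five concentrations spanning five log steps; cellular protein measured by sulforhodamine B colorimetry. A time-zero cell control and plates without drug are used to derive GI50, TGI and LC50 from log-concentration dose-response curves.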

[2] = tested on: MDA-MB-435; test: Cytotoxicity against human MDA-MB-435 cells assessed as growth inhibition after 48 hrs by SRB assay; how it was run: as §1
[3] = tested on: HCT-15; test: Cytotoxicity against human HCT15 cells assessed as growth inhibition after 48 hrs by SRB assay
How it was run: (§2)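 NCI 60-cell-line five-dose screen at […]. Drug exposure was 48 h, followed by sulforhodamine B protein staining. GI50, TGI and LC50 were calculated against a time-zero control and untreated plates, with dose–response curves plotted from log10 concentration.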

[4] = tested on: MDA-MB-468; test: Cytotoxicity against human MDA-MB-468 cells assessed as growth inhibition after 48 hrs by SRB assay; how it was run: as §1
[5] = tested on: NCI-H460; test: Cytotoxicity against human NCI-H460 cells assessed as growth inhibition after 48 hrs by SRB assay; how it was run: as §1
[6] = (§3) Cytotoxicity against human NCI-ADR-RES cells assessed as growth inhibition after 48 hrs by SRB assay; how it was run: as §1
[7] = tested on: NCI/ADR-RES; test: as §3; how it was run: as §1
[8] = tested on: SR; test: Cytotoxicity against human SR cells assessed as growth inhibition after 48 hrs by SRB assay
How it was run: (§4)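 NCI 60-cell-line screen, two stages. Five-dose testing at […]. Cellular protein measured by sulforhodamine B colorimetry after 48 h drug exposure. A time-zero control and drug-free plates are used to derive GI50, TGI and LC50 from dose-response curves plotted as log10 concentration per cell line.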

[9] = tested on: A498; test: Cytotoxicity against human A498 cells assessed as growth inhibition after 48 hrs by SRB assay; how it was run: as §2
[10] = tested on: SK-MEL-2; test: Cytotoxicity against human SK-MEL-2 cells assessed as growth inhibition after 48 hrs by SRB assay; how it was run: as §1
[11] = tested on: 786-0; test: Cytotoxicity against human 786-0 cells assessed as growth inhibition after 48 hrs by SRB assay; how it was run: as §2
[12] = tested on: NCI-H322M; test: Cytotoxicity against human NCI-H322M cells assessed as growth inhibition after 48 hrs by SRB assay; how it was run: as §1
[13] = tested on: OVCAR-3; test: Cytotoxicity against human OVCAR3 cells assessed as growth inhibition after 48 hrs by SRB assay; how it was run: as §1
[14] = tested on: NCI-H522; test: Cytotoxicity against human NCI-H522 cells assessed as growth inhibition after 48 hrs by SRB assay; how it was run: as §1
[15] = tested on: IGROV-1; test: Cytotoxicity against human IGROV1 cells assessed as growth inhibition after 48 hrs by SRB assay; how it was run: as §2
[16] = tested on: BT-549; test: Cytotoxicity against human BT549 cells assessed as growth inhibition after 48 hrs by SRB assay; how it was run: as §2
[17] = tested on: UO-31; test: (§5) Cytotoxicity against human UO31 cells assessed as growth inhibition after 48 hrs by SRB assay; how it was run: as §4
[18] = as §5; conditions: UO-31, 48 h; how it was run: as §4
[19] = tested on: HT-29; test: Cytotoxicity against human HT-29 cells assessed as growth inhibition after 48 hrs by SRB assay; how it was run: as §2
[20] = tested on: Malme-3M; test: Cytotoxicity against human MALME-3M cells assessed as growth inhibition after 48 hrs by SRB assay; how it was run: as §2
[21] = tested on: HL-60(TB); test: Cytotoxicity against human HL-60(TB) cells assessed as growth inhibition after 48 hrs by SRB assay
How it was run: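 NCI 60-cell panel five-concentration stage (0.01, 0.1, 1, 10, 100) in HL-60(TB). Cellular protein was measured by sulforhodamine B colorimetry after 48 h of exposure. A time-zero cell control and untreated plates allowed calculation of GI50, TGI and LC50. These were read from log10 concentration dose-response curves.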

[22] = tested on: ACHN; test: Cytotoxicity against human ACHN cells assessed as growth inhibition after 48 hrs by SRB assay; how it was run: as §2
[23] = tested on: OVCAR-4; test: (§6) Cytotoxicity against human OVCAR4 cells assessed as growth inhibition after 48 hrs by SRB assay; how it was run: as §1
[24] = as §6; conditions: OVCAR-4, 48 h; how it was run: as §1
[25] = tested on: LOX IMVI; test: Cytotoxicity against human LOXIMVI cells assessed as growth inhibition after 48 hrs by SRB assay; how it was run: as §2
[26] = tested on: NCI-H23; test: Cytotoxicity against human NCI-H23 cells assessed as growth inhibition after 48 hrs by SRB assay; how it was run: as §1
[27] = tested on: SF-539; test: Cytotoxicity against human SF539 cells assessed as growth inhibition after 48 hrs by SRB assay; how it was run: as §1
[28] = Cytotoxicity against human Hs578T cells assessed as cell growth at 10 uM after 48 hrs by SRB assay; conditions: Hs-578T, read-out: Activity
[29] = read-out: LC50 (the source's name)

For `CN(C)CCCSc1nc2ccc3c(c2[nH]1)C(=O)c1ccccc1C3=O`, the “growth inhibition (GI)” value [1] was “Dose-dependent effect”, the GI50 ([1]; RXF 393, 48 h) was 1.89 µM and the TGI ([1]; RXF 393, 48 h) was 12.8 µM. For the same molecule, the CC50 ([1]; RXF 393, 48 h, read-out: LC50 (the source's name)) was 42.3 µM, the “growth inhibition (GI)” value [2] was “Dose-dependent effect” and the GI50 ([2]; MDA-MB-435, 48 h) was 10.4 µM. For the same molecule, the TGI ([2]; MDA-MB-435, 48 h) was 22.2 µM, the “growth inhibition (GI)” value [3] was “Dose-dependent effect” and the GI50 ([3]; HCT-15, 48 h) was 0.68 µM. For the same molecule, the TGI ([3]; HCT-15, 48 h) was 15 µM, the “growth inhibition (GI)” value [4] was “Dose-dependent effect” and the GI50 ([4]; MDA-MB-468, 48 h) was less than 0.01 µM. The TGI ([4]; MDA-MB-468, 48 h) was 0.439 µM, the “growth inhibition (GI)” value [5] was “Dose-dependent effect” and the TGI ([5]; NCI-H460, 48 h) was 12.8 µM. For the same molecule, the GI50 [6] was 5.11 µM, the TGI [6] was 21.5 µM and the “growth inhibition (GI)” value [7] was “Dose-dependent effect”. For the same molecule, the GI50 [8] was 0.43 µM, the TGI [8] was 3.47 µM and the “growth inhibition (GI)” value [8] was “Dose-dependent effect”. The “growth inhibition (GI)” value [9] was “Dose-dependent effect”, the GI50 ([9]; A498, 48 h) was 12.1 µM and the TGI ([9]; A498, 48 h) was 24.8 µM. The CC50 ([9]; A498, 48 h, read-out: LC50 (the source's name)) was 51 µM, the “growth inhibition (GI)” value [10] was “Dose-dependent effect” and the GI50 ([10]; SK-MEL-2, 48 h) was 13.3 µM. The TGI ([10]; SK-MEL-2, 48 h) was 26.3 µM, the “growth inhibition (GI)” value [11] was “Dose-dependent effect” and the GI50 ([11]; 786-0, 48 h) was 9.73 µM. It also gave a TGI ([11]; 786-0, 48 h) of 23.8 µM, a GI50 [12] of 0.72 µM and a TGI [12] of 20.6 µM. For the same molecule, the “growth inhibition (GI)” value [12] was “Dose-dependent effect”, the “growth inhibition (GI)” value [13] was “Dose-dependent effect” and the GI50 ([13]; OVCAR-3, 48 h) was 3.73 µM. The TGI ([13]; OVCAR-3, 48 h) was 18.2 µM, the “growth inhibition (GI)” value [14] was “Dose-dependent effect” and the GI50 ([14]; NCI-H522, 48 h) was 12.2 µM. The TGI ([14]; NCI-H522, 48 h) was 24.9 µM, the CC50 ([14]; NCI-H522, 48 h, read-out: LC50 (the source's name)) was 50.5 µM and the “growth inhibition (GI)” value [15] was “Dose-dependent effect”. The GI50 ([15]; IGROV-1, 48 h) was 0.329 µM, the TGI ([15]; IGROV-1, 48 h) was 12.8 µM and the “growth inhibition (GI)” value [16] was “Dose-dependent effect”. The GI50 ([16]; BT-549, 48 h) was 9.13 µM, the TGI ([16]; BT-549, 48 h) was 21.8 µM and the “growth inhibition (GI)” value [17] was “Dose-dependent effect”. The GI50 [18] was 0.564 µM, the TGI [18] was 11.7 µM and the “growth inhibition (GI)” value [19] was “Dose-dependent effect”. For the same molecule, the GI50 ([19]; HT-29, 48 h) was 1.04 µM, the TGI ([19]; HT-29, 48 h) was 2.61 µM and the CC50 ([19]; HT-29, 48 h, read-out: LC50 (the source's name)) was 6.53 µM. For the same molecule, the GI50 [20] was 13.9 µM, the TGI [20] was 27 µM and the “growth inhibition (GI)” value [20] was “Dose-dependent effect”. The CC50 [20, 29] was 52.4 µM, the “growth inhibition (GI)” value [21] was “Dose-dependent effect” and the GI50 ([21]; HL-60, 48 h) was 2.41 µM. The TGI ([21]; HL-60, 48 h) was 8.52 µM, the GI50 [22] was 1.74 µM and the TGI [22] was 15 µM. For the same molecule, the “growth inhibition (GI)” value [22] was “Dose-dependent effect”, the CC50 [22, 29] was 38.7 µM and the “growth inhibition (GI)” value [23] was “Dose-dependent effect”. For the same molecule, the GI50 [24] was 0.031 µM, the TGI [24] was 5.04 µM and the GI50 [25] was 1.36 µM. The TGI [25] was 3 µM, the “growth inhibition (GI)” value [25] was “Dose-dependent effect” and the “growth inhibition (GI)” value [26] was “Dose-dependent effect”. The TGI ([26]; NCI-H23, 48 h) was 19.7 µM, the “growth inhibition (GI)” value [27] was “Dose-dependent effect” and the GI50 ([27]; SF-539, 48 h) was 10.9 µM. The TGI ([27]; SF-539, 48 h) was 22.7 µM, the CC50 ([27]; SF-539, 48 h, read-out: LC50 (the source's name)) was 47.7 µM and the growth at 10 µM [28] was 69.3%.
